This is an account of results in ChEMBL document CHEMBL1127319, “CNAD: a potent and specific inhibitor of alcohol dehydrogenase” (J Med Chem, 1994).

Structures are written as SMILES.

Assay [1] addresses Glutamate dehydrogenase 1, mitochondrial (Bos taurus, UniProt P00366). The assay is described as follows: Inhibition constant against mammalian glutamate dehydrogenase (GDH). Put shortly:
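Bovine liver GDH in 0.1 M sodium phosphate, pH 7.0, with 10 μM EDTA. NAD is the variable substrate. Rates are followed as the increase in A340 from NADH formation (ε 6.22 mM-1 cm-1). Ki is taken from Lineweaver-Burk plots by linear regression. At least duplicate runs.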

The nature of assay [2]: Apparent inhibition constant against mammalian malate dehydrogenase (MDH). Put shortly: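 LDH and MDH: 0.05 M Tris-HCl, pH 9.0. NAD is the variable substrate. Rates come from the rise in A340 as NADH forms (ε 6.22 mM-1 cm-1). Ki is estimated from Lineweaver-Burk plots by linear regression of slope and intercept. Assays run at least in duplicate.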

Sequence of Glutamate dehydrogenase 1, mitochondrial (P00366 whole entry): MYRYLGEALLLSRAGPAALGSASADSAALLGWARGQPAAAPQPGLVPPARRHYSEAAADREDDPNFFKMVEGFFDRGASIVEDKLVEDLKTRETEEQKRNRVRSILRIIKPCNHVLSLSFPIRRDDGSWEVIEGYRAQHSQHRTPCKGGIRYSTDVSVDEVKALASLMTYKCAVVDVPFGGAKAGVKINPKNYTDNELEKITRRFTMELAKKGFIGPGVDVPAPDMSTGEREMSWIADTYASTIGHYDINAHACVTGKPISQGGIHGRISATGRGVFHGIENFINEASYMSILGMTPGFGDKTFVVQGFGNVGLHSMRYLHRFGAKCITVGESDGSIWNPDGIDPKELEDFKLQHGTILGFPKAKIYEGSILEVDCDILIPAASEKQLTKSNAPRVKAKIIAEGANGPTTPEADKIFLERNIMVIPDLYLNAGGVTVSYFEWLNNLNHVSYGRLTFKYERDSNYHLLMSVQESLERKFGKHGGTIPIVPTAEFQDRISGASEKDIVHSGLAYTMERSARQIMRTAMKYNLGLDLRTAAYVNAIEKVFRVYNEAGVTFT

With `NC(=O)C1=CN(C2OC(COP(=O)(O)OP(=O)(O)OC[C@H]3O[C@@H](n4cnc5c(N)ncnc54)[C@H](O)[C@@H]3O)[C@H](O)[C@@H]2O)C=CC1` (stereo partly drawn), the Ki in assay [1] worked out at 3.4 µM.
`NC(=O)c1cncc([C@@H]2O[C@H](COP(=O)(O)OP(=O)(O)OC[C@H]3O[C@@H](n4cnc5c(N)ncnc54)[C@H](O)[C@@H]3O)[C@@H](O)[C@H]2O)c1`: the Ki in assay [2] stood at 410 µM.
In assay [1], `NC(=O)c1cccc([C@@H]2O[C@H](COP(=O)(O)OP(=O)(O)OC[C@H]3O[C@@H](n4cnc5c(N)ncnc54)[C@H](O)[C@@H]3O)[C@@H](O)[C@H]2O)n1` had a Ki of 50 µM.
